Data from ChEMBL document CHEMBL1255403, “Genetic dissection of azole resistance mechanisms in Candida albicans and their validation in a mouse model of disseminated infection” (2010).
Converted amounts (≈) assume the structure as drawn.

Key:
Assay type in all cases: functional
Candida albicans [1] = assay: […] activity against Fluconazole resistant Candida albicans DSY3608 containing tac1delta/delta ERG11-1/ERG11-1 (TAC1-1) genotype by EUCAST standards based broth microdilution method sCandida albicans DSY294
Candida albicans [2] = assay: […] activity against Fluconazole resistant Candida albicans DSY3752 containing (TAC1-5/TAC1-5 ERG11-1/ERG11-1) genotype by EUCAST standards based broth microdilution method sCandida albicans DSY294
Candida albicans [3] = assay: (§1) Antibacterial activity against azole-susceptible Candida albicans DSY294 containing CIp10 to restore URA3 function infected in BALB/c mouse assessed as reduction in kidney microbial burden administered intraperitoneally 1 hr post bacterial challenge measured 3 days post infection
Method in brief: (§2)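 At 72 h the left kidney was homogenised in saline and viable counts taken as log10 CFU/g. ED50 was the dose lowering the mean burden >1.5 log below controls.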

Candida albicans [4] = assay: (§3) Antibacterial activity against azole-susceptible Candida albicans DSY294 containing CIp10 to restore URA3 function infected in BALB/c mouse assessed as weight change administered intraperitoneally 1 hr post bacterial challenge measured 3 days post infection
Method in brief: (§4)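 Female BALB/c mice (18 to 22 g) infected i.v. with saline suspension of C. albicans grown overnight in NGY medium. […] Percentage body weight change over 3 days; ED50 = dose reducing mean weight change below 50% of controls.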

Candida albicans [5] = assay: (§5) Antibacterial activity against azole-susceptible Candida albicans DSY294 containing CIp10 to restore URA3 function infected in BALB/c mouse assessed as effect on infection outcome score administered intraperitoneally 1 hr post bacterial challenge measured 3 days post infection
Method in brief: (§6)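 Intravenous infection of female BALB/c mice with a strain-specific inoculum. […] ED50 was derived from the 3-day infection outcome score at 72 h.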

Candida albicans [6] = assay: (§7) Antibacterial activity against azole-susceptible Candida albicans DSY294 containing CIp10 to restore URA3 function infected in BALB/c mouse administered intraperitoneally 1 hr post bacterial challenge measured 3 days post infection
Method in brief: (§8)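 Female BALB/c mice (18–22 g) infected i.v. with a saline suspension of NGY-grown yeast. The challenge inoculum was strain-specific, set by pilot dose-finding. […] Endpoint at 72 h. Median of ED50s from kidney burden, weight change and outcome score.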

Candida albicans [7] = assay: as §1, with “Fluconazole resistant” for “azole-susceptible”, “DSY296 overexpressing multidrug transporter gene CDR1 and CDR2 and containing ERG11 G464S mutation” for “DSY294”; method in brief: as §2
Candida albicans [8] = assay: as §3, with “Fluconazole resistant” for “azole-susceptible”, “DSY296 overexpressing multidrug transporter gene CDR1 and CDR2 and containing ERG11 G464S mutation” for “DSY294”
Candida albicans [9] = assay: as §5, with “Fluconazole resistant” for “azole-susceptible”, “DSY296 overexpressing multidrug transporter gene CDR1 and CDR2 and containing ERG11 G464S mutation” for “DSY294”; method in brief: as §6
Candida albicans [10] = assay: as §7, with “Fluconazole resistant” for “azole-susceptible”, “DSY296 overexpressing multidrug transporter gene CDR1 and CDR2 and containing ERG11 G464S mutation” for “DSY294”; method in brief: as §8
Candida albicans [11] = assay: as §1, with “Fluconazole resistant” for “azole-susceptible”, “DSY3083 containing tac1delta/delta genotype” for “DSY294”; method in brief: as §2
Candida albicans [12] = assay: (§9) Antibacterial activity against Fluconazole resistant Candida albicans DSY3083 containing tac1delta/delta genotype containing CIp10 to restore URA3 function infected in BALB/c mouse assessed as weight change administered intraperitoneally 1 hr post bacterial challenge measured 3 days post infection
Candida albicans [13] = assay: as §9, with “effect on infection outcome score” for “weight change”; method in brief: as §6
Candida albicans [14] = assay: Antibacterial activity against Fluconazole resistant Candida albicans DSY3083 containing tac1delta/delta genotype containing CIp10 to restore URA3 function infected in BALB/c mouse administered intraperitoneally 1 hr post bacterial challenge measured 3 days post infection; method in brief: as §8
Candida albicans [15] = assay: as §1, with “Fluconazole resistant” for “azole-susceptible”, “DSY3606” for “DSY294”, “tac1delta/delta ERG11-1/ERG11-1 (TAC1-5) genotype” for “CIp10 to restore URA3 function”; method in brief: as §2
Candida albicans [16] = assay: (§10) […] activity against Fluconazole resistant Candida albicans DSY3606 containing tac1delta/delta ERG11-1/ERG11-1 (TAC1-5) genotype infected in BALB/c mouse assessed as weight change administered intraperitoneally 1 hr post […] measured 3 days post infection
Candida albicans [17] = assay: as §10, with “effect on infection outcome score” for “weight change”; method in brief: as §6
Candida albicans [18] = assay: Antibacterial activity against Fluconazole resistant Candida albicans DSY3606 containing tac1delta/delta ERG11-1/ERG11-1 (TAC1-5) genotype infected in BALB/c mouse administered intraperitoneally 1 hr post bacterial challenge measured 3 days post infection; method in brief: as §8
Candida albicans [19] = assay: Antibacterial activity against Fluconazole resistant Candida albicans DSY3706 containing tac1delta/delta ERG11-1/ERG11-1 genotype infected in BALB/c mouse assessed as reduction in kidney microbial burden administered intraperitoneally 1 hr post bacterial challenge measured 3 days post infection; method in brief: as §2
Candida albicans [20] = assay: Antibacterial activity against Fluconazole resistant Candida albicans DSY3706 containing tac1delta/delta ERG11-1/ERG11-1 genotype infected in BALB/c mouse assessed as weight change administered intraperitoneally 1 hr post bacterial challenge measured 3 days post infection; method in brief: as §4
Candida albicans [21] = assay: Antibacterial activity against Fluconazole resistant Candida albicans DSY3706 containing tac1delta/delta ERG11-1/ERG11-1 genotype infected in BALB/c mouse assessed as effect on infection outcome score administered intraperitoneally 1 hr post bacterial challenge measured 3 days post infection; method in brief: as §6
Candida albicans [22] = assay: Antibacterial activity against Fluconazole resistant Candida albicans DSY3706 containing tac1delta/delta ERG11-1/ERG11-1 genotype infected in BALB/c mouse administered intraperitoneally 1 hr post bacterial challenge measured 3 days post infection; method in brief: as §8
Candida albicans [23] = assay: Antibacterial activity against azole-susceptible Candida albicans DSY294 by EUCAST standards based broth microdilution method
Method in brief: (§11)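 Cells grew overnight in YEPD at 30°C and were diluted to 5 × 10^4 cells/ml in RPMI 1640 (MOPS 0.165 M, pH 7, 2% glucose, 1% DMSO). Drug from aqueous stock was 100-fold diluted. Plates ran 24 h at 35°C and were read at 450 nm. MIC was the concentration giving >50% OD decrease versus drug-free control.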

Candida albicans [24] = assay: Antibacterial activity against Fluconazole resistant Candida albicans DSY296 overexpressing multidrug transporter gene CDR1 and CDR2 and containing ERG11 G464S mutation by EUCAST standards based broth microdilution method; method in brief: as §11
Candida albicans [25] = assay: Antibacterial activity against Fluconazole resistant Candida albicans DSY3083 containing tac1delta/delta genotype by EUCAST standards based broth microdilution method; method in brief: as §11
Candida albicans [26] = assay: Antibacterial activity against Fluconazole resistant Candida albicans DSY3604 containing tac1delta/delta ERG11-1/ERG11-5 genotype by EUCAST standards based broth microdilution method; method in brief: as §11
Candida albicans [27] = assay: Antibacterial activity against Fluconazole resistant Candida albicans DSY3706 containing tac1delta/delta ERG11-1/ERG11-1 genotype by EUCAST standards based broth microdilution method; method in brief: as §11
Candida albicans [28] = assay: Antibacterial activity against Fluconazole resistant Candida albicans DSY3606 containing tac1delta/delta ERG11-1/ERG11-1 (TAC1-5) genotype by EUCAST standards based broth microdilution method; method in brief: as §11
Candida albicans [29] = assay: Antibacterial activity against Fluconazole resistant Candida albicans DSY3608 containing tac1delta/delta ERG11-1/ERG11-1 (TAC1-1) genotype by EUCAST standards based broth microdilution method; method in brief: as §11
Candida albicans [30] = assay: Antibacterial activity against Fluconazole resistant Candida albicans DSY3752 containing (TAC1-5/TAC1-5 ERG11-1/ERG11-1) genotype by EUCAST standards based broth microdilution method; method in brief: as §11
Candida albicans [31] = assay: Antibacterial activity against Fluconazole resistant Candida albicans DSY3083 containing tac1delta/delta genotype by EUCAST standards based broth microdilution method sCandida albicans DSY294
Candida albicans [32] = assay: Antibacterial activity against Fluconazole resistant Candida albicans DSY3604 containing tac1delta/delta ERG11-1/ERG11-5 genotype by EUCAST standards based broth microdilution method sCandida albicans DSY294
Candida albicans [33] = assay: […] activity against Fluconazole resistant Candida albicans DSY3706 containing tac1delta/delta ERG11-1/ERG11-1 genotype by EUCAST standards based broth microdilution method sCandida albicans DSY294
Candida albicans [34] = assay: Antibacterial activity against Fluconazole resistant Candida albicans DSY3606 containing tac1delta/delta ERG11-1/ERG11-1 (TAC1-5) genotype by EUCAST standards based broth microdilution method sCandida albicans DSY294
Candida albicans [35] = assay: […] activity against Fluconazole resistant Candida albicans DSY296 overexpressing multidrug transporter gene CDR1 and CDR2 and containing ERG11 G464S mutation by EUCAST standards based broth microdilution method relative to wildtype sCandida albicans DSY294

Structure (SMILES)	fold change (FC) (Candida albicans [1])	fold change (FC) (Candida albicans [2])	MIC (Candida albicans [23])	MIC (Candida albicans [24])	MIC (Candida albicans [25])	MIC (Candida albicans [26])	MIC (Candida albicans [27])	MIC (Candida albicans [28])	MIC (Candida albicans [29])	MIC (Candida albicans [30])	fold change (FC) (Candida albicans [31])	fold change (FC) (Candida albicans [32])	fold change (FC) (Candida albicans [33])	fold change (FC) (Candida albicans [34])	fold change (FC) (Candida albicans [35])	further results
OC(Cn1cncn1)(Cn1cncn1)c1ccc(F)cc1F [FLUCONAZOLE]	1	16	0.25 µg/mL (≈ 0.816 µM)	64 µg/mL (≈ 209 µM)	4 µg/mL (≈ 13.1 µM)	2 µg/mL (≈ 6.53 µM)	0.25 µg/mL (≈ 0.816 µM)	4 µg/mL (≈ 13.1 µM)	0.25 µg/mL (≈ 0.816 µM)	4 µg/mL (≈ 13.1 µM)	16	8	1	16		MIC (Candida albicans [3]): 10 µg/mL; MIC (Candida albicans [4]): 1 µg/mL (≈ 3.27 µM); MIC (Candida albicans [5]): 3.5 µg/mL (≈ 11.4 µM); MIC (Candida albicans [6]): 3.5 µg/mL (≈ 11.4 µM); MIC (Candida albicans [7]): > 200 µg/mL; MIC (Candida albicans [8]): 120 µg/mL (≈ 392 µM); MIC (Candida albicans [9]): 200 µg/mL (≈ 653 µM); MIC (Candida albicans [10]): 200 µg/mL (≈ 653 µM); MIC (Candida albicans [11]): 10 µg/mL; MIC (Candida albicans [12]): 10 µg/mL (≈ 32.7 µM); MIC (Candida albicans [13]): 10 µg/mL (≈ 32.7 µM); MIC (Candida albicans [14]): 10 µg/mL (≈ 32.7 µM); MIC (Candida albicans [15]): 120 µg/mL; MIC (Candida albicans [16]): 120 µg/mL (≈ 392 µM); MIC (Candida albicans [17]): 120 µg/mL (≈ 392 µM); MIC (Candida albicans [18]): 120 µg/mL (≈ 392 µM); MIC (Candida albicans [19]): 3.5 µg/mL; MIC (Candida albicans [20]): 1 µg/mL (≈ 3.27 µM); MIC (Candida albicans [21]): 3.5 µg/mL (≈ 11.4 µM); MIC (Candida albicans [22]): 3.5 µg/mL (≈ 11.4 µM)
CCC(C)n1ncn(-c2ccc(N3CCN(c4ccc(OCC5COC(Cn6cncn6)(c6ccc(Cl)cc6Cl)O5)cc4)CC3)cc2)c1=O (centres undefined) [ITRACONAZOLE]	2	16	0.0156 µg/mL (≈ 0.0221 µM)	0.25 µg/mL (≈ 0.354 µM)	0.031 µg/mL (≈ 0.0439 µM)	0.031 µg/mL (≈ 0.0439 µM)	0.0156 µg/mL (≈ 0.0221 µM)	0.125 µg/mL (≈ 0.177 µM)	0.031 µg/mL (≈ 0.0439 µM)	0.25 µg/mL (≈ 0.354 µM)	2	2	1	8	16	
CC[C@@H]([C@H](C)O)n1ncn(-c2ccc(N3CCN(c4ccc(OC[C@@H]5CO[C@@](Cn6cncn6)(c6ccc(F)cc6F)C5)cc4)CC3)cc2)c1=O [POSACONAZOLE]	1	8	0.0312 µg/mL (≈ 0.0445 µM)	0.25 µg/mL (≈ 0.357 µM)	0.031 µg/mL (≈ 0.0442 µM)	0.031 µg/mL (≈ 0.0442 µM)	0.031 µg/mL (≈ 0.0442 µM)	0.25 µg/mL (≈ 0.357 µM)	0.031 µg/mL (≈ 0.0442 µM)	0.25 µg/mL (≈ 0.357 µM)	1	1	1	8	8	
C[C@@H](c1ncncc1F)[C@](O)(Cn1cncn1)c1ccc(F)cc1F [VORICONAZOLE]	1	16	0.0078 µg/mL (≈ 0.0223 µM)	2 µg/mL (≈ 5.73 µM)	0.125 µg/mL (≈ 0.358 µM)	0.0625 µg/mL (≈ 0.179 µM)	0.0078 µg/mL (≈ 0.0223 µM)	0.125 µg/mL (≈ 0.358 µM)	0.0078 µg/mL (≈ 0.0223 µM)	0.125 µg/mL (≈ 0.358 µM)	16	8	1	16	256	
